Compound in data set [1]: COc1ccc2c(c1)c(=O)c(C(=O)O)cn2[C@@H]1O[C@H](CO)[C@@H](O)[C@H]1O
Nature of the data set: (§1) Competitive inhibition of Trypanosoma cruzi glycosomal GAPDH assessed as increase in NAD+ Km by ITC method. In outline:
(§2)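 Enzyme assays were run by isothermal titration calorimetry (ITC), probing the GAPDH NAD+ cosubstrate site and the active site. Affinity is reported as apparent Ki. Mode of inhibition was judged from how NAD+ and G3P KM and Vmax respond. Kinetic models were compared by second-order Akaike's information criterion.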
(In ITC the heat of successive injections is recorded.)

Compound in data set [2]: Cc1ccc2c(c1)c(=O)c(C(=O)O)cn2[C@@H]1O[C@H](CO)[C@@H](O)[C@H]1O
Described as §1. A digest of the protocol: as §2

Compound in data set [3]: O=C(O)c1cn([C@@H]2O[C@H](CO)[C@@H](O)[C@H]2O)c2cc(Br)ccc2c1=O
Described as §1. A digest of the protocol: as §2

Compound in data set [4]: Cc1ccc2c(=O)c(C(=O)O)cn([C@@H]3O[C@H](CO)[C@@H](O)[C@H]3O)c2c1
Described as §1. A digest of the protocol:
as §2

Compound in data set [5]: O=C(O)c1cn([C@@H]2O[C@H](CO)[C@@H](O)[C@H]2O)c2ccc(Br)cc2c1=O
Described as §1. In outline:
as §2

Compound in data set [6]: COc1ccc2c(=O)c(C(=O)O)cn([C@@H]3O[C@H](CO)[C@@H](O)[C@H]3O)c2c1
Described as §1. A digest of the protocol: as §2

Compound in data set [7]: O=C(O)c1cn([C@@H]2O[C@H](CO)[C@@H](O)[C@H]2O)c2ccc(Cl)cc2c1=O
The description is as §1. In outline: as §2

B1: Glyceraldehyde-3-phosphate dehydrogenase, glycosomal (Trypanosoma cruzi), P22513 (protein)
chain: MPIKVGINGFGRIGRMVFQALCEDGLLGTEIDVVAVVDMNTDAEYFAYQMRYDTVHGKFKYEVTTTKSSPSVAKDDTLVVNGHRILCVKAQRNPADLPWGKLGVEYVIESTGLFTAKAAAEGHLRGGARKVVISAPASGGAKTLVMGVNHHEYNPSEHHVVSNASCTTNCLAPIVHVLVKEGFGVQTGLMTTIHSYTATQKTVDGVSVKDWRGGRAAAVNIIPSTTGAAKAVGMVIPSTQGKLTGMSFRVPTPDVSVVDLTFTAARDTSIQEIDAALKRASKTYMKGILGYTDEELVSADFINDNRSSIYDSKATLQNNLPKERRFFKIVSWYDNEWGYSHRVVDLVRHMASKDRSARL
On to B1, for which the Km was found to be 47 µM in data set [1]; 48.5 µM in data set [2]; 50 µM in data set [3]; 46.9 µM in data set [4]; 62.6 µM in data set [5]; 67.7 µM in data set [6]. Also, the Km in data set [7] came to 63.4 µM.

The term Km denotes the concentration of substrate that gives half-maximal velocity.

The record behind these values is ChEMBL document CHEMBL2407047, “Molecular design, synthesis and biological evaluation of 1,4-dihydro-4-oxoquinoline ribonucleosides as TcGAPDH inhibitors with trypanocidal activity” (Bioorg Med Chem Lett, 2013).
